The source of these data is ChEMBL document CHEMBL3992549, “Combretastatin A4-β-Galactosyl Conjugates for Ovarian Cancer Prodrug Monotherapy” (ACS Med Chem Lett, 2017).

Data set [1] is described as follows: Cytotoxicity against human OVK18 cells assessed as reduction in cell viability after 72 hrs by WST8 assay. The data set is classed as functional, cell-based. The settings on record: OVK18, 72 h.
The species entered for data set [2] is Homo sapiens. The experiment in a line: Induction of microtubule disruption in human OVCAR3 cells assessed as nuclear fragmentation at 20 to 200 nM after 24 hrs by Alexa Fluor 647/DAPI staining based fluorescence microscopic method. The data set is classed as cell-based. The method in brief:
(§1)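 OVCAR3 cells treated for 24 h, then imaged by confocal fluorescence microscopy. Nuclei were stained directly with DAPI. α-Tubulin was detected with an Alexa Fluor 647-conjugated secondary antibody. Microtubule architecture, cytoskeleton and nuclear morphology (contraction, fragmentation) were scored.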

The next data set addresses T1, Beta-galactosidase (Homo sapiens, UniProt P16278).
T1 sequence (P16278 whole entry): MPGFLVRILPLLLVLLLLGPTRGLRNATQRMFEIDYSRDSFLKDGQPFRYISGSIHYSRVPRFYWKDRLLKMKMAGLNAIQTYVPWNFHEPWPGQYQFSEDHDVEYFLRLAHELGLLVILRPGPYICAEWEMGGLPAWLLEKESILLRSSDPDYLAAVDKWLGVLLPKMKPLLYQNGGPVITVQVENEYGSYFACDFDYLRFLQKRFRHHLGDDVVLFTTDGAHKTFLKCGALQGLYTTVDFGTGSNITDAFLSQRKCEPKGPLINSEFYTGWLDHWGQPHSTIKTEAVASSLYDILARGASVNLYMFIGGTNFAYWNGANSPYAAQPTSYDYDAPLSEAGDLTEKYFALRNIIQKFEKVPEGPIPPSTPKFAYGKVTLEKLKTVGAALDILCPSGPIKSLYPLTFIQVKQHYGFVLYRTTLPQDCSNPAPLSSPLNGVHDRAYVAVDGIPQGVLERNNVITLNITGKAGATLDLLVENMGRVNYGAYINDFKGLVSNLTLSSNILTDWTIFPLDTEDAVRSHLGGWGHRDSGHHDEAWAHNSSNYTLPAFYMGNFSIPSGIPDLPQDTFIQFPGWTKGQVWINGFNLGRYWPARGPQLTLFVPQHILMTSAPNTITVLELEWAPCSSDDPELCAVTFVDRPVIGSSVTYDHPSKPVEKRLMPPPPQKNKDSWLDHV
The experiment in a line: Prodrug activation in PBS buffer assessed as beta-galactosidase (unknown origin) mediated CA4 formation at 0.2 mM after 1 hr by HPLC analysis. Particulars: 200 µM.

For data set [3], the species on record is Homo sapiens. Put plainly: Induction of microtubule disruption in human OVCAR3 cells assessed as change in microtubule architecture at 20 to 200 nM after 24 hrs by Alexa Fluor 647/DAPI staining based fluorescence microscopic method. Type of data set: cell-based. Summed up:
as §1

The species entered for data set [4] is Homo sapiens. Put plainly: Induction of microtubule disruption in human OVCAR3 cells assessed as nuclear contraction at 20 to 200 nM after 24 hrs by Alexa Fluor 647/DAPI staining based fluorescence microscopic method. Type of data set: cell-based. The method in brief:
as §1

Data set [5] deals with OVCAR-3. The experiment in a line: Cytotoxicity against human OVCAR3 cells assessed as reduction in cell viability at 200 nM after 48 hrs in presence of beta-galactosidase inhibitor beta-GA by WST8 assay. The data set is classed as functional, cell-based. The method in brief: (§2)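 β-Galactosidase inhibition condition was 1 mM β-GA present during compound treatment.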
(Tetrazolium dyes change colour on reduction, which living cells bring about.)

Data set [6] is filed under the species Homo sapiens. Put plainly: Induction of microtubule disruption in human OVCAR3 cells assessed as cytoskeleton contraction at 20 to 200 nM after 24 hrs by Alexa Fluor 647/DAPI staining based fluorescence microscopic method. The data set is classed as cell-based. The method in brief:
as §1

Data set [7] relates to OVK18. The experiment in a line: Cytotoxicity against human OVK18 cells assessed as reduction in cell viability at 200 nM after 48 hrs in presence of beta-galactosidase inhibitor beta-GA by WST8 assay. The data set is classed as functional, cell-based. Summed up:
as §2

For another data set, the species on record is Sus scrofa. The experiment in a line: Inhibition of pig brain tubulin polymerization at 5 uM measured every 1 min for 60 mins by HTS assay.
The subject of data set [8] is OVCAR-3. The experiment in a line: Cytotoxicity against human OVCAR3 cells assessed as reduction in cell viability after 72 hrs by WST8 assay. The data set is classed as functional, cell-based. Particulars: OVCAR-3, 72 h.
The species entered for data set [9] is Homo sapiens. Put plainly: Induction of microtubule disruption in human OVCAR3 cells assessed as nuclear contraction at 10 nM after 24 hrs by Alexa Fluor 647/DAPI staining based fluorescence microscopic method. Type of data set: cell-based. Summed up: as §1
The species named for data set [10] is Homo sapiens. The experiment in a line: Induction of microtubule disruption in human OVCAR3 cells assessed as change in microtubule architecture at 10 nM after 24 hrs by Alexa Fluor 647/DAPI staining based fluorescence microscopic method. The data set is classed as cell-based. Summed up:
as §1

For data set [11], the species on record is Homo sapiens. The experiment in a line: Induction of microtubule disruption in human OVCAR3 cells assessed as nuclear fragmentation at 10 nM after 24 hrs by Alexa Fluor 647/DAPI staining based fluorescence microscopic method. Type of data set: cell-based. Summed up:
as §1

Data set [12] is filed under the species Homo sapiens. Put plainly: Induction of microtubule disruption in human OVCAR3 cells assessed as cytoskeleton contraction at 10 nM after 24 hrs by Alexa Fluor 647/DAPI staining based fluorescence microscopic method. Type of data set: cell-based. Summed up: as §1
Data set [13] is filed under the species Homo sapiens. Put plainly: Induction of microtubule disruption in human OVCAR3 cells assessed as cytoskeleton contraction at 1 nM after 24 hrs by Alexa Fluor 647/DAPI staining based fluorescence microscopic method. The data set is classed as cell-based. Summed up: as §1
Data set [14] is filed under the species Homo sapiens. Put plainly: Induction of microtubule disruption in human OVCAR3 cells assessed as change in microtubule architecture at 1 nM after 24 hrs by Alexa Fluor 647/DAPI staining based fluorescence microscopic method. The data set is classed as cell-based. The method in brief:
as §1

The test system of data set [15] is OVK18. The experiment in a line: Cytotoxicity against human OVK18 cells assessed as reduction in cell viability at 10 nM after 48 hrs in presence of beta-galactosidase inhibitor beta-GA by WST8 assay. The data set is classed as functional, cell-based. The method in brief: as §2
Data set [16] deals with OVCAR-3. The experiment in a line: Cytotoxicity against human OVCAR3 cells assessed as reduction in cell viability at 10 nM after 48 hrs in presence of beta-galactosidase inhibitor beta-GA by WST8 assay. The data set is classed as functional, cell-based. The method in brief:
as §2

The source made the active and inactive calls. The rule behind the calls is not given here.

Consider `COc1ccc(/C=C\c2cc(OC)c(OC)c(OC)c2)cc1O[C@@H]1O[C@H](CO)[C@H](O)[C@H](O)[C@H]1O`, for which the EC50 (commonly the midpoint of the concentration-response curve) in [1] came out at 252 nM; in the data set on OVCAR-3 [8], 69.1 nM. The result in the data set filed under Homo sapiens [2], in the data set filed under Homo sapiens [3], in the data set listed under Homo sapiens [4] and in the data set filed under Homo sapiens [6] was Active. For the same compound, on Beta-galactosidase, the Drug metabolism entry was “Metabolite_Detected”. Also, the outcome in the data set on OVCAR-3 [5] and with OVK18 [7] was inactive. Further, the inhibition entry in the data set listed under Sus scrofa is “inactive”.

As for `COc1ccc(/C=C\c2cc(OC)c(OC)c(OC)c2)cc1O` [COMBRETASTATIN A4], the EC50 was determined as 1.99 nM in data set [1] and 3.45 nM in the data set on OVCAR-3 [8]. Also, the result in the data set listed under Homo sapiens [9], in the data set filed under Homo sapiens [10], in the data set filed under Homo sapiens [11] and in the data set filed under Homo sapiens [12] was Active.

In the case of `COc1ccc(/C=C\c2cc(OC)c(OC)c(OC)c2)cc1OCc1ccc(O[C@@H]2O[C@H](CO)[C@H](O)[C@H](O)[C@H]2O)cc1`, the EC50 in data set [1] was found to be 2.67 nM; in the data set with OVCAR-3 [8], 2.47 nM. For the same compound, the result in the data set filed under Homo sapiens [13], in the data set listed under Homo sapiens [9], in the data set listed under Homo sapiens [10], in the data set filed under Homo sapiens [11] and in the data set listed under Homo sapiens [12] was Active. In addition, the result in the data set filed under Homo sapiens [14], with OVK18 [15] and with OVCAR-3 [16] was inactive. The Drug metabolism result at Beta-galactosidase was “Metabolite_Detected”. For the same compound, the inhibition result in the data set listed under Sus scrofa was “inactive”.
